ADAM10 inh – inhibitors of human ADAM10. O14672. recombinant ADAM10, EDANS/DABCYL FRET peptide cleavage, 3 h. inhibition, % at 7 µM. 370,000 compounds, 0.62% hits. AID 720582;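 active = inhibition above a per-campaign cutoff equal to the mean of compounds falling between control-based bounds plus 3 SD, cut at about 20% in these data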;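 also: 0% = DMSO wells while the 100% control is not disclosed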
SKN-1 block – blocks SKN-1 activity in C. elegans; AID 624304; C. elegans VP596 Pgst-4::GFP/RFP ratio, acrylamide-induced, 24 h; inhibition, % at 21.8 µM; 360,000 compounds, 0.49% hits;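 active = interference check ratio from 0.5 to 1.5 plus GFP to RFP signal ratio inhibition reaching or exceeding a fixed threshold, cut at about 30% in these data, passing the limit was not always enough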
ADAM17 inh – ADAM17 inhibition, QFRET primary screen. P78536. recombinant ADAM17, EDANS/DABCYL FRET peptide cleavage. inhibition, % at 6.95 µM. 370,000 compounds, 0.83% hits. AID 720648;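 active = inhibition above the mean of compounds lying between control limits plus 3 SD, set per campaign, cut at about 8.5% in these data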;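 also: 0% = DMSO-only wells as the low control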
Target sequence (P78536 215-824 limits assumed): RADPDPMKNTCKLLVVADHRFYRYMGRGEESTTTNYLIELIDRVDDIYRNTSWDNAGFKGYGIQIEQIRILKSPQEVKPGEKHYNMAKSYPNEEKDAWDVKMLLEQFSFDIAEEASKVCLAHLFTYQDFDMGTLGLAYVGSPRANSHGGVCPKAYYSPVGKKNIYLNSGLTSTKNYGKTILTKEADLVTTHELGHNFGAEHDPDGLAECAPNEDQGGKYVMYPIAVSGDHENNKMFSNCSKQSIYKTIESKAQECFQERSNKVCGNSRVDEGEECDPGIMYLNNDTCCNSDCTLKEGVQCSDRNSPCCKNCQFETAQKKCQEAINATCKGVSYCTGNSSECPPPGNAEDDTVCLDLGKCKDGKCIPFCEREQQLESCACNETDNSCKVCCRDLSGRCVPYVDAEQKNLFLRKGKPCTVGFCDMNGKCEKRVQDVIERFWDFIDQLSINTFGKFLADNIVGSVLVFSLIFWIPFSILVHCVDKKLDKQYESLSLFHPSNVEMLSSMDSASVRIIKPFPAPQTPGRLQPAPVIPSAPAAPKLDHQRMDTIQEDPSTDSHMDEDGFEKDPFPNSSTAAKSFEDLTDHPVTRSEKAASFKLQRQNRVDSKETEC
MPTP block – blocks calcium-induced mitochondrial swelling. isolated mouse mitochondria, Ca2+ swelling absorbance, 30 min. inhibition, % at 10 µM. 360,000 compounds, 1.4% hits. AID 602449;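 active = inhibition of 50% or more, scaled per plate between neutral and stimulator controls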;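 also: 0% = DMSO wells given calcium and 100% = 1 mM EGTA wells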
GRIN3A LBD mod – modulates the human NR3A ligand-binding domain; NR3A LBD differential scanning fluorimetry, Tm shift; 0% = protein alone, 100% = glycine-bound protein; Tm shift relative to glycine control, % at 25 µM; 340,000 compounds, 2.5% hits;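 active = melting temperature shift of at least 10% of the positive control shift, at one fixed dose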
MT1-MMP act inh – MT1-MMP (human) activation inhibition; 360,000 compounds, 0.061% hits; GFP/RFP ratio change, % at 20 µM; P50281; HT1080 RFP-PRO-GFP cells, GFP/RFP ratio fluorescence, overnight; percent of plate control window, DMSO zero;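 active = GFP/RFP ratio change of at least 30% with cell ATP level not reduced by more than half and red fluorescence within 50% of control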
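Compound: 20 µM single dose, 1% DMSO / System: HT1080 RFP-PRO-GFP cells / Controls: DMSO and RFP-L50D-GFP cell wells / Read-out basis: GFP/RFP fluorescence ratio / Schedule: overnight compound exposure at 37 °C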
ADAM10 confirm – confirmation of inhibitors of human ADAM10; 2,100 compounds, 1% hits; inhibition, % at 6.95 µM; shares compounds with ADAM10 inh; AID 743208; ADAM10 QFRET peptide cleavage, EDANS fluorescence;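 active = inhibition above about 20% chosen separately for each screening run, limit read from the data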;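 also: 0% = DMSO wells and 100% = marimastat wells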
ADAM17 ctr – inhibits human ADAM17 in ADAM10 exosite counter-screen | inhibition, % at 6.95 µM | ADAM17 QFRET peptide cleavage, EDANS fluorescence | 2,100 compounds, 0.5% hits | shares compounds with ADAM10 inh;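 active = mean triplicate inhibition above the solvent-only control wells' mean plus 3 SD, cut at about 12% in these data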;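 also: 0% = DMSO wells and 100% = marimastat wells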
Starred values were filed as active, the others as inactive. In the library only some 4.7% were active in any assay of this set; here they are far more common.

For N/C(=N\OC(=O)c1ccc(Br)cc1)c1cccc([N+](=O)[O-])c1 the results were ADAM10 inh -1.1, SKN-1 block 1.2, ADAM17 inh 1.6, MPTP block 1.5, GRIN3A LBD mod 7.0 and MT1-MMP act inh -0.8.
O=C(CCc1ccccc1)N[C@H]1[C@H](OC(=O)c2ccco2)CCC[C@@]12C(=O)N(Cc1ccccc1)c1ccccc12 was read as ADAM10 inh 21.2*, ADAM17 inh 6.2, ADAM10 confirm 4.1 and ADAM17 ctr 1.6.
For CCOC(=O)/C=C/C(=O)Nc1ccc(Oc2ccccc2)cc1 the results were ADAM10 inh 21.4*, SKN-1 block -0.4, ADAM17 inh 1.0, MPTP block 30.0, GRIN3A LBD mod -11.4, MT1-MMP act inh -3.7, ADAM10 confirm 2.3 and ADAM17 ctr 0.4.
Screening NCCCC[C@H]1CN=C(N)N1CC1CCCCC1 returned ADAM10 inh -3.6, SKN-1 block 8.0, ADAM17 inh 0.3, MPTP block 1.5, GRIN3A LBD mod 1.4 and MT1-MMP act inh -7.2.
For O=C(CSc1nc(=O)n(CCCN2CCOCC2)c2c1CCC2)Nc1ccccc1F the results were ADAM10 inh 79.9*, SKN-1 block -3.1, ADAM17 inh -1.1, MPTP block -0.7, GRIN3A LBD mod 2.1, MT1-MMP act inh -0.4, ADAM10 confirm 0.5 and ADAM17 ctr 0.1.
`C=C[C@@H]1c2cc(C)ccc2N(S(=O)(=O)c2ccc(C)cc2)[C@H](c2ccc(OC(C)=O)cc2)C1(C#N)C#N` gave ADAM10 inh 0.7, SKN-1 block 4.7, ADAM17 inh -1.1, MPTP block 0.8, GRIN3A LBD mod -1.2 and MT1-MMP act inh -0.2.
Screening Cn1c(N/N=C/c2cccs2)nc2c1c(=O)n(Cc1ccccc1)c(=O)n2C returned ADAM10 inh 26.0*, SKN-1 block 2.6, ADAM17 inh 5.1, MPTP block 0.5, GRIN3A LBD mod -4.3, MT1-MMP act inh 3.3, ADAM10 confirm 8.8 and ADAM17 ctr 5.1.
For Cc1ccc(NC(=O)COc2ccc3oc4c(c3c2)CCCC4)nc1 the results were ADAM10 inh 2.8, SKN-1 block 10.4, ADAM17 inh -2.7, MPTP block 3.5, GRIN3A LBD mod 0.5 and MT1-MMP act inh 8.3.
For Nc1c(-c2ccccc2)cnc2c(-c3ccccc3)cnn12 the results were ADAM10 inh -65.9, SKN-1 block -4.0, ADAM17 inh -13.6, MPTP block -1.1, GRIN3A LBD mod -6.2 and MT1-MMP act inh 1.4.
For O=C(NN1C(=O)c2cc(Br)ccc2NC1c1ccccc1Cl)c1ccncc1 (configuration not stated) the results were ADAM10 inh -4.3, SKN-1 block -2.5, ADAM17 inh 3.1, MPTP block 2.2, GRIN3A LBD mod 2.7 and MT1-MMP act inh 8.5.
Screening O=C(CNS(=O)(=O)c1cccs1)N1CCN(c2ccccc2F)CC1 returned ADAM10 inh -0.6, SKN-1 block 16.6, ADAM17 inh 1.2, MPTP block 1.9 and GRIN3A LBD mod -0.4.
For CCCc1c(Cc2cccc(F)c2)ncn1CCc1ccccc1OC the results were ADAM10 inh 45.8*, ADAM17 inh -0.6, ADAM10 confirm 1.4 and ADAM17 ctr 0.8.
CCOc1ccc(N(CC(=O)NCCSc2ccccn2)S(=O)(=O)c2ccc(Cl)cc2)cc1 was read as ADAM10 inh -3.2, SKN-1 block 2.0, ADAM17 inh -0.2, MPTP block 1.4, GRIN3A LBD mod -4.9 and MT1-MMP act inh -9.4.
O=C(Cn1c(O)c(/C=C2\C=Nc3ccc(Br)cc32)sc1=O)N1CCCC1 was read as ADAM10 inh 5.7, SKN-1 block -4.3, ADAM17 inh -2.5, MPTP block 3.5, GRIN3A LBD mod -7.8 and MT1-MMP act inh 3.1.
COc1ccc(C2(c3ccc(OC)cc3)NC(=O)N(CC(=O)Nc3ccc(OC(F)F)cc3)C2=O)cc1 was read as ADAM10 inh 31.4*, SKN-1 block -12.9, ADAM17 inh 5.7, MPTP block 1.0, GRIN3A LBD mod 8.9, MT1-MMP act inh -0.9, ADAM10 confirm 9.1 and ADAM17 ctr 2.2.
Screening COC(=O)C1=CN(c2ccc(OC)cc2OC)C(N)=C(C#N)C1c1ccc(OC)cc1 (configuration not stated) returned ADAM10 inh -18.2, SKN-1 block 8.9, ADAM17 inh -7.5, MPTP block 0.4 and MT1-MMP act inh 6.1.
Screening Cc1ccc(NS(=O)(=O)c2ccc(OCC(=O)Nc3cccc([N+](=O)[O-])c3)c(C)c2)cc1 returned ADAM10 inh 22.7*, SKN-1 block 21.6, ADAM17 inh 3.3, MPTP block 2.6, GRIN3A LBD mod 25.6*, MT1-MMP act inh 1.9, ADAM10 confirm 7.4 and ADAM17 ctr 2.8.
`Cc1ccc(S(=O)(=O)Nc2ccccc2NS(=O)(=O)c2ccc(C)cc2)cc1` gave ADAM10 inh 22.5*, SKN-1 block 3.7, ADAM17 inh 5.1, MPTP block 14.7, MT1-MMP act inh -2.7, ADAM10 confirm 4.9 and ADAM17 ctr 0.6.
`Cn1c(=O)c(C(=O)NNC(=O)c2ccccc2Br)c(O)c2ccccc21` gave ADAM10 inh 19.8*, SKN-1 block 1.3, ADAM17 inh 4.5, MPTP block 0.5, GRIN3A LBD mod -1.9, MT1-MMP act inh 7.0, ADAM10 confirm 8.0 and ADAM17 ctr 3.8.
COc1ccc(NC(=O)CN2C(=O)NC3(CCCCCCC3)C2=O)cc1 was read as ADAM10 inh -3.7, SKN-1 block 12.0, ADAM17 inh -4.1, MPTP block -0.1, GRIN3A LBD mod 3.0 and MT1-MMP act inh 5.4.
C/C(=N\NC(=S)NCc1ccccc1)c1cccc(Br)c1 was read as ADAM10 inh 21.4*, SKN-1 block -7.5, ADAM17 inh 4.0, MPTP block 0.9, GRIN3A LBD mod -7.8, MT1-MMP act inh -0.8, ADAM10 confirm 8.5 and ADAM17 ctr 3.8.

Source: PubChem (several laboratories)
